Test results taken from paper PMC11809490 (RSC Advances, 2025).
“Also recorded” adds a separate entry of the source. Like-named read-outs stand apart in the source and are kept apart here.

Assays:
MIAPACA = assay: MTT assay, cytotoxicity; assay type: cell-based, human; settings: read-out: IC50 MIAPACA, 48 h treatment, 0.1-40 μM
Procedure, shortened: (§1)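 Cells in medium with 10% FBS, streptomycin and penicillin; 5000 cells per well. After 12 h, test compounds added at 0.1–40 μM, with 0.1% DMSO as vehicle, for 48 h. Then serum-free medium and MTT (5 mg mL−1) at 4:1 for 4 h at 37 °C. Formazan dissolved in DMSO, absorbance at 570 nm, normalized to DMSO control. IC50 from sigmoidal variable-slope nonlinear regression.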

C4-2 = assay: MTT assay, cytotoxicity; assay type: cell-based, human
MCF7 = assay: MTT assay, cytotoxicity; assay type: cell-based, human; settings: read-out: IC50 MCF7
Procedure, shortened: as §1

PC3 = assay: MTT assay, cytotoxicity; assay type: cell-based, human; settings: read-out: IC50 PC3
Procedure, shortened: as §1

22Rv1 = assay: MTT assay, cytotoxicity; assay type: cell-based, human; settings: read-out: IC50 22Rv1
Procedure, shortened: as §1

HEK293 = assay: MTT assay, cytotoxicity to normal cells; assay type: cell-based, human; settings: for IC50: read-out: IC50 HEK293
Procedure, shortened: as §1

[1] = system: prostate, breast, epithelial cancer cells; assay: MTT assay, all tested cancer cell lines together; assay type: cell-based, human
Procedure, shortened: as §1

C4-2 cells [2] = assay: Acridine orange/ethidium bromide assay; assay type: cell-based, human; settings: 10 and 20 μM, 48 h
Procedure, shortened: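 C4-2 cells (0.25 × 10^5) seeded on 12 mm coverslips for 12 h, then given DMSO or test compound (10 and 20 μM) for 48 h. After PBS wash, stained with AO (100 μg mL−1) plus EB (100 μg mL−1) in PBS for 20 min. Washed and imaged by fluorescence microscopy: FITC channel for green (AO, all cells), TRITC for red (EB, dead cells).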

C4-2 cells [3] = assay: JC-1 staining, mitochondrial depolarization; assay type: cell-based, human; settings: 10 μM or 20 μM, 48 h
Procedure, shortened: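 C4-2 cells (0.25 × 10^5) on 12 mm coverslips, seeded 12 h, then exposed to DMSO or test compound (10 or 20 μM) for 48 h. After PBS wash, incubated with JC-1 (2 μM) in PBS for 20 min. Imaged in FITC and TRITC channels: orange aggregates mark polarized mitochondria, green marks depolarized.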

C4-2 cells [4] = assay: Clonogenic assay; assay type: cell-based, human; settings: 10 μM or 20 μM, 10 days
Procedure, shortened: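 1000 C4-2 cells plated per well and exposed to test compound at 10 or 20 μM. […] Incubated 10–12 days, washed with PBS and fixed in cold methanol:acetic acid (3:1) for 5–10 min. Colonies photographed for number and size. Run in duplicate.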

p-53 and c-jun = assay: Level of p-53 and c-jun; assay type: cell-based
C4-2 cells [5] = assay: Intracellular ROS levels, H2DCFDA staining; assay type: cell-based, human; settings: 10 μM and 20 μM, 48 h
Procedure, shortened: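 C4-2 cells on coverslips got DMSO, test compound or H2O2 (10 μM) for 48 h. The figure legend gives test compound at 10 and 20 μM. Cells washed with PBS and loaded with H2DCFDA (2 μM final) in PBS, 40 min at 37 °C. Green signal imaged in FITC channel and expressed relative to DMSO. Three independent replicates; Student's t-test.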

tubulin in C4-2 cells = assay: Tubulin immunofluorescence; assay type: cell-based, human; settings: 10 μM and 20 μM, 48 h
Procedure, shortened: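 Fixed and permeabilized with ice-cold methanol. Blocked 1 h in 2% BSA/1% Triton X-100 in PBS. Tubulin antibody overnight at 4 °C, then FITC goat anti-mouse secondary 3 h in the dark. Imaged in FITC and DAPI channels.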

[6] = read-out: IC50 C4-2, MTT, 48 h treatment, 0.1-40 μM
[7] = normal human kidney cells, MTT, 48 h
[8] = Homo sapiens, C4-2, 48 h, read-out: IC50 C4-2, MTT, 48 h treatment, 0.1-40 μM

Row | Compound | IC50 (C4-2; [8]) [µM] | IC50 (MCF7; Homo sapiens, MCF7, 48 h) [µM] | IC50 (PC3; Homo sapiens, PC-3, 48 h) [µM] | cytotoxicity against the tested cancer cells, in words (SAR) [1] | IC50 (22Rv1; Homo sapiens, 22Rv1, 48 h) [µM] | IC50 (HEK293; Homo sapiens, HEK293, 48 h) [µM] | other results
1 | 2-(5-Isopropoxy-1H-indole-3-carbonyl)-3-(1-methyl-1H-indol-3-yl)acrylonitrile [21m] | – | – | – | – | – | – | IC50 (MIAPACA): 1.6 µM; IC50 (C4-2; [6]): 17.6 µM; IC50 (MCF7; MTT, 48 h treatment, 0.1-40 μM): 2.98 µM; IC50 (PC3; MTT, 48 h treatment, 0.1-40 μM): 11.7 µM; IC50 (22Rv1; MTT, 48 h treatment, 0.1-40 μM): 16.4 µM; IC50 (HEK293; [7]): > 40 µM
2 | COc1ccc2c(C(=O)C(C#N)=Cc3cn(C)c4ccccc34)c[nH]c2c1 [21e, 2-(6-Methoxy-1H-indole-3-carbonyl)-3-(1-methyl-1H-indol-3-yl)acrylonitrile] | 15.7 | 12.5 | 7.61 | reduced activity | 28 | > 40 | –
3 | COc1ccc(C=C(C#N)C(=O)c2c[nH]c3ccccc23)cc1OC [21r, 3-(3,4-Dimethoxyphenyl)-2-(1H-indole-3-carbonyl)acrylonitrile] | > 40 | > 40 | 25 | detrimental for the activity | 34 | 31 | –
4 | COc1cc2[nH]cc(C(=O)C(C#N)=Cc3cn(Cc4ccc(Cl)cc4)c4ccccc34)c2cc1OC [21p, 3-(1-(4-Chlorobenzyl)-1H-indol-3-yl)-2-(5,6-dimethoxy-1H-indole-3-carbonyl)-acrylonitrile] | 31 | > 40 | > 40 | detrimental for the activity | > 40 | > 40 | –
5 | COc1ccc(C=C(C#N)C(=O)c2c[nH]c3ccccc23)cc1 [21q, 2-(1H-Indole-3-carbonyl)-3-(4-methoxyphenyl)acrylonitrile] | > 40 | 25 | 37 | detrimental for the activity | 28 | > 40 | –
6 | 3-(1-Ethyl-1H-indol-3-yl)-2-(5-isopropoxy-1H-indole-3-carbonyl)acrylonitrile [21l] | – | – | – | – | – | – | IC50 (MIAPACA): 37.6 µM; IC50 (C4-2; [6]): 26.4 µM; IC50 (MCF7; MTT, 48 h treatment, 0.1-40 μM): 7.95 µM; IC50 (PC3; MTT, 48 h treatment, 0.1-40 μM): 4.6 µM; IC50 (22Rv1; MTT, 48 h treatment, 0.1-40 μM): 2.5 µM; IC50 (HEK293; [7]): 37.9 µM
7 | CCOc1ccc2[nH]cc(C(=O)C(C#N)=Cc3cn(CC)c4ccccc34)c2c1 [21i, 2-(5-Ethoxy-1H-indole-3-carbonyl)-3-(1-ethyl-1H-indol-3-yl)acrylonitrile] | 2.2 | 7.38 | 2.63 | significantly enhanced cytotoxicity | 8.9 | > 40 | –
8 | CCn1cc(C=C(C#N)C(=O)c2c[nH]c3ccc(OC)cc23)c2ccccc21 [21d, 3-(1-Ethyl-1H-indol-3-yl)-2-(5-methoxy-1H-indole-3-carbonyl)acrylonitrile] | 8 | 10.9 | > 40 | – | 25 | 39.2 | –
9 | N#CC(=Cc1cn(Cc2ccc(Cl)cc2)c2ccccc12)C(=O)c1c[nH]c2ccccc12 [21b, 3-(1-(4-Chlorobenzyl)-1H-indol-3-yl)-2-(1H-indole-3-carbonyl)acrylonitrile] | 13.5 | 6.9 | 10.6 | moderate activity | 21.5 | 40 | –
10 | CCCOc1ccc2[nH]cc(C(=O)C(C#N)=Cc3cn(CC)c4ccccc34)c2c1 [21j, 3-(1-Ethyl-1H-indol-3-yl)-2-(5-propoxy-1H-indole-3-carbonyl)acrylonitrile] | 0.9 | 1.2 | 5.6 | significantly enhanced cytotoxicity; also recorded: most effective compound across all cancer cell lines tested | 2.9 | > 40 | IC50 (C4-2; [6]): 0.98 µM; cell death / apoptosis by AO-EB staining (C4-2 cells [2]): robust cell death; also recorded: induced substantial apoptosis; mitochondrial depolarization (JC-1) (C4-2 cells [3]): induced significant mitochondrial depolarization; also recorded: induces mitochondrial depolarization; number and size of colonies (C4-2 cells [4]): significantly inhibited the number and size of colonies; also recorded: inhibits colony formation; level of p-53 and c-jun (p-53 and c-jun): upregulate the level of p-53 and c-jun; ROS levels (DCFDA) (C4-2 cells [5]): robust increase in ROS levels; also recorded: raises the levels of ROS; cytotoxicity to normal HEK293 cells, in words (HEK293): no notable impact; tubulin assembly (β-tubulin antibody staining) (tubulin in C4-2 cells): significant loss of tubulin assembly; also recorded: increases tubulin depolymerization
11 | CCn1cc(C=C(C#N)C(=O)c2c[nH]c3cc(OC)ccc23)c2ccccc21 [21f, 3-(1-Ethyl-1H-indol-3-yl)-2-(6-methoxy-1H-indole-3-carbonyl)acrylonitrile] | 12.5 | 37 | 24 | reduced activity | > 40 | 40 | –
12 | COc1cc2[nH]cc(C(=O)C(C#N)=Cc3cn(C)c4ccccc34)c2cc1OC [21n, 2-(5,6-Dimethoxy-1H-indole-3-carbonyl)-3-(1-methyl-1H-indol-3-yl)acrylonitrile] | 1.02 | 5.61 | 7.1 | improved the selectivity against prostate cancer cell lines | 20.5 | > 40 | –
13 | COc1ccc2[nH]cc(C(=O)C(C#N)=Cc3cn(C)c4ccccc34)c2c1 [21c, 2-(5-Methoxy-1H-indole-3-carbonyl)-3-(1-methyl-1H-indol-3-yl)acrylonitrile] | 7.5 | 25.3 | 15.5 | – | 1.23 | > 40 | –
14 | CCCOc1ccc2[nH]cc(C(=O)C(C#N)=Cc3cn(C)c4ccccc34)c2c1 [21k, 3-(1-Methyl-1H-indol-3-yl)-2-(5-propoxy-1H-indole-3-carbonyl)acrylonitrile] | 13.8 | 18.6 | 16.1 | – | 28 | 39.8 | –
15 | COc1ccc2c(C(=O)C(C#N)=Cc3cn(Cc4ccc(Cl)cc4)c4ccccc34)c[nH]c2c1 [21g, 3-(1-(4-Chlorobenzyl)-1H-indol-3-yl)-2-(6-methoxy-1H-indole-3-carbonyl)acrylonitrile] | 13.3 | 10.5 | 14.3 | reduced activity | 34 | > 40 | –
16 | CCOc1ccc2[nH]cc(C(=O)C(C#N)=Cc3cn(C)c4ccccc34)c2c1 [21h, 2-(5-Ethoxy-1H-indole-3-carbonyl)-3-(1-methyl-1H-indol-3-yl)acrylonitrile] | 10 | 16.8 | 27.3 | significantly enhanced cytotoxicity | 5.23 | 40 | –
17 | CCn1cc(C=C(C#N)C(=O)c2c[nH]c3cc(OC)c(OC)cc23)c2ccccc21 [21o, 2-(5,6-Dimethoxy-1H-indole-3-carbonyl)-3-(1-ethyl-1H-indol-3-yl)acrylonitrile] | 5.9 | 31.5 | 19 | improved the selectivity against prostate cancer cell lines | 26 | > 40 | –
18 | CCn1cc(/C=C(\C#N)C(=O)c2c[nH]c3ccccc23)c2ccccc21 [21a, (E)-3-(1-Ethyl-1H-indol-3-yl)-2-(1H-indole-3-carbonyl)acrylonitrile] | 3.9 | 10.2 | 13 | – | > 40 | > 40 | –
